Measured values published in ChEMBL document CHEMBL4371099, “Bifunctional Duocarmycin Analogues as Inhibitors of Protein Tyrosine Kinases” (J Nat Prod, 2019).
Active and inactive are the calls of the source. No cut-off for these calls is given here.

Columns and labels:
CCRF-CEM [1] = assay: Cell cycle arrest in human CCRF-CEM cells at 100 nM after 24 hrs by propidium iodide staining based FACS analysis; assay type: functional
Method in brief: (§1)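 Cells (1 × 10^6) seeded in 12-well plates and held overnight, then exposed to increasing concentrations of test compound or 100 nM axitinib (VEGFR-2 inhibition control) for 24 h at 37 °C, 5% CO2. Fixed in cold 70% ethanol, stained with propidium iodide for 30 min, DNA content read by flow cytometry on 10,000 gated events; three independent experiments, means ± SD.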

ADR5000 cell line [2] = assay: Cell cycle arrest in human CEM/ADR5000 cells at 100 nM after 24 hrs by propidium iodide staining based FACS analysis; assay type: functional; method in brief: as §1
Jurkat [3] = assay: Cell cycle arrest in human Jurkat cells at 100 nM after 24 hrs by propidium iodide staining based FACS analysis; assay type: functional; method in brief: as §1
A549 [4] = assay: Cell cycle arrest in human A549 cells at 100 nM after 24 hrs by propidium iodide staining based FACS analysis; assay type: functional; method in brief: as §1
MIA PaCa-2 [5] = assay: Cell cycle arrest in human MIAPaCa2 cells at 100 nM after 24 hrs by propidium iodide staining based FACS analysis; assay type: functional; method in brief: as §1
[6] = molecular target: T1, Tyrosine-protein kinase ABL2 (Homo sapiens, UniProt P42684); assay: Inhibition of recombinant human N-terminal GST/His6-tagged ABL2 (M1 to P650 residues) expressed in sf9 cells using Poly(Glu,Tyr) 4:1 as substrate after 60 mins in presence of [gamma33P]-ATP by scintillation counting method
Method in brief: (§2)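 Radiometric 33PanQinase assay using recombinant human kinases from Sf9 or E. coli, purified by affinity chromatography. ATP at the apparent Km, plus [γ-33P]-ATP. Compound tested at 1−10 000 nM, 1% DMSO. Incubated 60 min at 30 °C, stopped with 2% H3PO4, 33Pi incorporation counted by scintillation.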

[7] = molecular target: T2, Mast/stem cell growth factor receptor Kit (Homo sapiens, UniProt P10721); assay: Inhibition of recombinant human N-terminal GST/His6-tagged c-KIT (T544 to V976 residues) expressed in sf9 cells using Poly(Glu,Tyr) 4:1 as substrate after 60 mins in presence of [gamma33P]-ATP by scintillation counting method; method in brief: as §2
[8] = molecular target: T3, Vascular endothelial growth factor receptor 1 (Homo sapiens, UniProt P17948); assay: Inhibition of recombinant human N-terminal GST-tagged VEGFR1 (K784 to I1338 residues) expressed in sf9 cells using Poly(Glu,Tyr) 4:1 as substrate after 60 mins in presence of [gamma33P]-ATP by scintillation counting method; method in brief: as §2
[9] = molecular target: T4, Vascular endothelial growth factor receptor 2 (Homo sapiens, UniProt P35968); assay: Inhibition of recombinant human N-terminal GST-tagged VEGFR2 (D807 to V1356 residues) expressed in sf9 cells using Poly(Glu,Tyr) 4:1 as substrate after 60 mins in presence of [gamma33P]-ATP by scintillation counting method; method in brief: as §2
[10] = molecular target: T5, Vascular endothelial growth factor receptor 3 (Homo sapiens, UniProt P35916); assay: Inhibition of recombinant human N-terminal GST/His6-tagged VEGFR3 (N799 to R1298 residues) expressed in sf9 cells using Poly(Glu,Tyr) 4:1 as substrate after 60 mins in presence of [gamma33P]-ATP by scintillation counting method; method in brief: as §2
[11] = molecular target: T1, Tyrosine-protein kinase ABL2; assay: Inhibition of recombinant human N-terminal GST/His6-tagged ABL2 (M1 to P650 residues) expressed in sf9 cells assessed as equivalents of test compound required to show 50% inhibition using Poly(Glu,Tyr) 4:1 as substrate after 60 mins in presence of [gamma33P]-ATP by scintillation counting method; method in brief: as §2
[12] = molecular target: T2, Mast/stem cell growth factor receptor Kit; assay: Inhibition of recombinant human N-terminal GST/His6-tagged c-KIT (T544 to V976 residues) expressed in sf9 cells assessed as equivalents of test compound required to show 50% inhibition using Poly(Glu,Tyr) 4:1 as substrate after 60 mins in presence of [gamma33P]-ATP by scintillation counting method; method in brief: as §2
[13] = molecular target: T3, Vascular endothelial growth factor receptor 1; assay: Inhibition of recombinant human N-terminal GST-tagged VEGFR1 (K784 to I1338 residues) expressed in sf9 cells assessed as equivalents of test compound required to show 50% inhibition using Poly(Glu,Tyr) 4:1 as substrate after 60 mins in presence of [gamma33P]-ATP by scintillation counting method; method in brief: as §2
[14] = molecular target: T4, Vascular endothelial growth factor receptor 2; assay: Inhibition of recombinant human N-terminal GST-tagged VEGFR2 (D807 to V1356 residues) expressed in sf9 cells assessed as equivalents of test compound required to show 50% inhibition using Poly(Glu,Tyr) 4:1 as substrate after 60 mins in presence of [gamma33P]-ATP by scintillation counting method; method in brief: as §2
[15] = molecular target: T5, Vascular endothelial growth factor receptor 3; assay: Inhibition of recombinant human N-terminal GST/His6-tagged VEGFR3 (N799 to R1298 residues) expressed in sf9 cells assessed as equivalents of test compound required to show 50% inhibition using Poly(Glu,Tyr) 4:1 as substrate after 60 mins in presence of [gamma33P]-ATP by scintillation counting method; method in brief: as §2
PBMC = assay: Cytotoxicity against human PBMC assessed as reduction in cell viability after 24 hrs by MTT assay; assay type: cell-based
Method in brief: (§3)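 Cancer lines or PBMC from healthy human donors seeded in 96-well plates. Exposed to various compound concentrations for 24 h at 37 °C, 5% CO2. MTT solution (5 mg/mL) then added and incubated 2 h more. IC50 obtained by nonlinear regression. Mean ± SD of three independent experiments.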

CCRF-CEM [16] = assay: Cytotoxicity against human CCRF-CEM cells assessed as reduction in cell viability after 24 hrs by MTT assay; assay type: functional, cell-based; method in brief: as §3
ADR5000 cell line [17] = assay: Cytotoxicity against human CEM/ADR5000 cells assessed as reduction in cell viability after 24 hrs by MTT assay; assay type: functional, cell-based; conditions: ADR5000, 24 h; method in brief: as §3
Jurkat [18] = assay: Cytotoxicity against human Jurkat cells assessed as reduction in cell viability after 24 hrs by MTT assay; assay type: functional, cell-based; method in brief: as §3
A549 [19] = assay: Cytotoxicity against human A549 cells assessed as reduction in cell viability after 24 hrs by MTT assay; assay type: functional, cell-based; conditions: A549, 24 h; method in brief: as §3
MIA PaCa-2 [20] = assay: Cytotoxicity against human MIAPaCa2 cells assessed as reduction in cell viability after 24 hrs by MTT assay; assay type: functional, cell-based; conditions: MIA PaCa-2, 24 h; method in brief: as §3
[21] = Selectivity index, ratio of IC50 for human PBMC to IC50 for human CCRF-CEM cells; assay type: toxicity; conditions: PBMC versus CCRF-CEM cells, read-out: Ratio IC50
Method in brief: (§4)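 Selectivity index calculated as MTT IC50 in PBMC divided by MTT IC50 in the cancer line. Both values come from the 24 h MTT viability assay.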

[22] = Selectivity index, ratio of IC50 for human PBMC to IC50 for human CEM/ADR5000 cells; assay type: toxicity; conditions: PBMC versus CEM/ADR5000 cells, read-out: Ratio IC50; method in brief: as §4
[23] = Selectivity index, ratio of IC50 for human PBMC to IC50 for human Jurkat cells; assay type: toxicity; conditions: PBMC versus Jurkat cells, read-out: Ratio IC50; method in brief: as §4
[24] = Selectivity index, ratio of IC50 for human PBMC to IC50 for human A549 cells; assay type: toxicity; conditions: PBMC versus A549 cells, read-out: Ratio IC50; method in brief: as §4
[25] = Selectivity index, ratio of IC50 for human PBMC to IC50 for human MIAPaCa2 cells; assay type: toxicity; conditions: PBMC versus MIAPaCa2 cells, read-out: Ratio IC50; method in brief: as §4
CCRF-CEM [26] = assay: Cell cycle arrest in human CCRF-CEM cells assessed as accumulation at sub-G1 phase after 24 hrs by propidium iodide staining based FACS analysis; assay type: functional
Method in brief: (§5)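 Cells (1 × 10^6) seeded, incubated overnight, then exposed 24 h at 37 °C and 5% CO2 to increasing concentrations of compound (100 nM axitinib as VEGFR-2 control). Fixed in cold 70% ethanol, stained with propidium iodide for 30 min. DNA content read by flow cytometry, 10,000 gated events per sample. Sub-G1 fraction taken as apoptosis. Three independent experiments.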

ADR5000 cell line [27] = assay: Cell cycle arrest in human CEM/ADR5000 cells assessed as accumulation at sub-G1 phase after 24 hrs by propidium iodide staining based FACS analysis; assay type: functional; method in brief: as §5
Jurkat [28] = assay: Cell cycle arrest in human Jurkat cells assessed as accumulation at sub-G1 phase after 24 hrs by propidium iodide staining based FACS analysis; assay type: functional; method in brief: as §5
A549 [29] = assay: Cell cycle arrest in human A549 cells assessed as accumulation at sub-G1 phase after 24 hrs by propidium iodide staining based FACS analysis; assay type: functional; method in brief: as §5
MIA PaCa-2 [30] = assay: Cell cycle arrest in human MIAPaCa2 cells assessed as accumulation at sub-G1 phase after 24 hrs by propidium iodide staining based FACS analysis; assay type: functional; method in brief: as §5
MIA PaCa-2 [31] = assay: Cell cycle arrest in human MIAPaCa2 cells assessed as accumulation at S phase at 1 nM after 24 hrs by propidium iodide staining based FACS analysis; assay type: functional; method in brief: as §5
[32] = Cytotoxicity against human PBMC assessed as cell viability at 80 uM after 24 hrs by MTT assay relative to control; assay type: cell-based; conditions: read-out: Activity; method in brief: as §3
MIA PaCa-2 [33] = assay: Cell cycle arrest in human MIAPaCa2 cells at 1 to 1000 nM after 24 hrs by propidium iodide staining based FACS analysis; assay type: functional; method in brief: as §5

T3 sequence (P17948 whole entry, the tested form may be a part): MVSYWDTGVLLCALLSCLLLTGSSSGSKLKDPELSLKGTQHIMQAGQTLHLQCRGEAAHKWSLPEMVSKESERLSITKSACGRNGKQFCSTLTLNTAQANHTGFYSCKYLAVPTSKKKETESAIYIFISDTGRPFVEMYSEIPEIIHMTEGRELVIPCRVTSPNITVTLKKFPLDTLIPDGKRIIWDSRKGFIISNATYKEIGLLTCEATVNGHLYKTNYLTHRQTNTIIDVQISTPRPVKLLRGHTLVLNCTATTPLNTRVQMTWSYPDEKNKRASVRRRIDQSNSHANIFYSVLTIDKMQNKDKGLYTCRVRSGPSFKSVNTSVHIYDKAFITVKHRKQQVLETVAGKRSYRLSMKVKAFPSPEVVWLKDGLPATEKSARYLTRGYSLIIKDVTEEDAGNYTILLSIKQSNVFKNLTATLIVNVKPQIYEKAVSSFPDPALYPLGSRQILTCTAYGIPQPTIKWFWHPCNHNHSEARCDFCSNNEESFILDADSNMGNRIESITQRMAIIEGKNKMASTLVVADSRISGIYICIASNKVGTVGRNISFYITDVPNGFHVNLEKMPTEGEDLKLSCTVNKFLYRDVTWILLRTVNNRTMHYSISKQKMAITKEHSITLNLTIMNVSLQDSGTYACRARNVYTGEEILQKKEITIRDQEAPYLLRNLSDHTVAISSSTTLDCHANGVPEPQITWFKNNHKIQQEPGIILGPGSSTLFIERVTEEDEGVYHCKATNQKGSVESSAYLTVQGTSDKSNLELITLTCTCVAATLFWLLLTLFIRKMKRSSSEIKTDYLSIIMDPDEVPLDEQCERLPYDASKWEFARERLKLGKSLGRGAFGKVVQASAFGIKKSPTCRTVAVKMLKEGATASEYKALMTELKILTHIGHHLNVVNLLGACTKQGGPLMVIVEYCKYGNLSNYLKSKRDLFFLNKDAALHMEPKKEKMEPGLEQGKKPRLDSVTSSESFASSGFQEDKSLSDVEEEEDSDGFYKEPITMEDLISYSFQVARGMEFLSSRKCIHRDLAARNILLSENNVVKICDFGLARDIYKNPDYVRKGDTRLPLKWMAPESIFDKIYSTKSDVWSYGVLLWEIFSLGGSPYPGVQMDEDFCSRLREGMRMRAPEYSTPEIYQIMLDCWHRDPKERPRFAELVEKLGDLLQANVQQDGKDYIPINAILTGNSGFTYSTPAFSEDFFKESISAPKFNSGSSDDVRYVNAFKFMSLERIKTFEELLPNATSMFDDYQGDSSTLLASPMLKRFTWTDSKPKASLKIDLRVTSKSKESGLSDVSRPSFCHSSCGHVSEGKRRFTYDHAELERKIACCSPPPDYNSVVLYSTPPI
T4 sequence (P35968 whole entry, the tested form may be a part): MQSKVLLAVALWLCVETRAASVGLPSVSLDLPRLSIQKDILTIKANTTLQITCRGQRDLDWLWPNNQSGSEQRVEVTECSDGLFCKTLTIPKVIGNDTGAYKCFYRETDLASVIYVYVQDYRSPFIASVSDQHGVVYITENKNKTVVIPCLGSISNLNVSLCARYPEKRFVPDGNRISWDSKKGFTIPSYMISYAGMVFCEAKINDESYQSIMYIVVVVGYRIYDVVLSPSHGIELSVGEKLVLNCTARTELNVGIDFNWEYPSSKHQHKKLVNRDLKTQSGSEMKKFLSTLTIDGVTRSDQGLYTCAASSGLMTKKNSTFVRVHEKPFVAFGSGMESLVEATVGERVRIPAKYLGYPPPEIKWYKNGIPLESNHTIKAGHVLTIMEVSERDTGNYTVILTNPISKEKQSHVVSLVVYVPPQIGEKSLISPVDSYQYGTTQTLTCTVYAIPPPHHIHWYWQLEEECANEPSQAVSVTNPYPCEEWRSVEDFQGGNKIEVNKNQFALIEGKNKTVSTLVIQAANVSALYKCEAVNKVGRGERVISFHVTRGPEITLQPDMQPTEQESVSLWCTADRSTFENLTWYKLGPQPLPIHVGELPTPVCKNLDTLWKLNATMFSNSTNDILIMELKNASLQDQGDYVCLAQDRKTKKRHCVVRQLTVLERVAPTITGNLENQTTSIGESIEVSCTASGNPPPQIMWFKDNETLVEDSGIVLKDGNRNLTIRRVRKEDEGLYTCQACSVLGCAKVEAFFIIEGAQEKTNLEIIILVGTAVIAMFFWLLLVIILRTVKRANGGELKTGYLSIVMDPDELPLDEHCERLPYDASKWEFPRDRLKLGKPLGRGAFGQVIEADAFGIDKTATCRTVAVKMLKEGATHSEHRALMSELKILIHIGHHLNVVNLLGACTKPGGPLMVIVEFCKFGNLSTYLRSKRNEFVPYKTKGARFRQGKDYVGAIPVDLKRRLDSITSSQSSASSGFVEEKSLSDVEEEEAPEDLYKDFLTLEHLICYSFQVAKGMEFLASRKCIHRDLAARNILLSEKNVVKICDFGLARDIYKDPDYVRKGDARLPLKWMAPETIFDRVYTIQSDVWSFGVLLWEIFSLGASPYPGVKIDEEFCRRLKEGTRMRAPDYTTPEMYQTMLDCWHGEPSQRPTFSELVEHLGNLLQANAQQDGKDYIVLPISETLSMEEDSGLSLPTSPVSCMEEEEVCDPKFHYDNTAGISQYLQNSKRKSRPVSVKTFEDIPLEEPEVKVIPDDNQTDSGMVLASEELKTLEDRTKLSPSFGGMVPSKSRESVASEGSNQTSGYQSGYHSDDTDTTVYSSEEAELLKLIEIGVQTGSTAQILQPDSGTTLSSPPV
T1 sequence (P42684 whole entry, the tested form may be a part): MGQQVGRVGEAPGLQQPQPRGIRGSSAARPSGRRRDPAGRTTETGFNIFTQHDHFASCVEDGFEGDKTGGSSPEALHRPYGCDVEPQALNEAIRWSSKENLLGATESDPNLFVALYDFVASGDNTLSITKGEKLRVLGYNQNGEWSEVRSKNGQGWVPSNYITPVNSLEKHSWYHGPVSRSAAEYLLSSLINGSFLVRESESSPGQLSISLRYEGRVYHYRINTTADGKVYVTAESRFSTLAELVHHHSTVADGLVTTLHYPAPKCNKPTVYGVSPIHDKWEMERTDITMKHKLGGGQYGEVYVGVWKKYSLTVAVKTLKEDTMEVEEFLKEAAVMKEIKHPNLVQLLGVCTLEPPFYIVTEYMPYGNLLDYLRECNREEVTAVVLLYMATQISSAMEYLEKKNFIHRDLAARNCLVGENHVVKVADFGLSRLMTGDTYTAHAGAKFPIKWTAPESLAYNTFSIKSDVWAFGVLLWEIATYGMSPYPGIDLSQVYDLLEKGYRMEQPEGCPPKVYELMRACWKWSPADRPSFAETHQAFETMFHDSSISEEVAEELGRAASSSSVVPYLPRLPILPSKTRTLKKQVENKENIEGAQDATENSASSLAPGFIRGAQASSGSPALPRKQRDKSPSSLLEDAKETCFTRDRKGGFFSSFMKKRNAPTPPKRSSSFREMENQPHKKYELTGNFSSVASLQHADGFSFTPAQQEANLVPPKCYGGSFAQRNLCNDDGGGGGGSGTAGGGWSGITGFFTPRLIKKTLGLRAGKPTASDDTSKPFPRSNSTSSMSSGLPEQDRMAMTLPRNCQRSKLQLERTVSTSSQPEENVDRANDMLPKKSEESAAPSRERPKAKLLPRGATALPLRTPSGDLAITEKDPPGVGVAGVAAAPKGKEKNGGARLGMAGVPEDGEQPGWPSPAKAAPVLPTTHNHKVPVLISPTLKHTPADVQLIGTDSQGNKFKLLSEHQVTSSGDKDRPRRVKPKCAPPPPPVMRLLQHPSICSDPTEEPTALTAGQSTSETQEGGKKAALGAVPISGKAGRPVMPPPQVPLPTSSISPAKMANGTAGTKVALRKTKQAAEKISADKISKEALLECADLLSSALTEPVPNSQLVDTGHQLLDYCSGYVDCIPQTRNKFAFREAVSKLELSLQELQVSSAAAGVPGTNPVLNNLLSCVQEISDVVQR
T2 sequence (P10721 whole entry, the tested form may be a part): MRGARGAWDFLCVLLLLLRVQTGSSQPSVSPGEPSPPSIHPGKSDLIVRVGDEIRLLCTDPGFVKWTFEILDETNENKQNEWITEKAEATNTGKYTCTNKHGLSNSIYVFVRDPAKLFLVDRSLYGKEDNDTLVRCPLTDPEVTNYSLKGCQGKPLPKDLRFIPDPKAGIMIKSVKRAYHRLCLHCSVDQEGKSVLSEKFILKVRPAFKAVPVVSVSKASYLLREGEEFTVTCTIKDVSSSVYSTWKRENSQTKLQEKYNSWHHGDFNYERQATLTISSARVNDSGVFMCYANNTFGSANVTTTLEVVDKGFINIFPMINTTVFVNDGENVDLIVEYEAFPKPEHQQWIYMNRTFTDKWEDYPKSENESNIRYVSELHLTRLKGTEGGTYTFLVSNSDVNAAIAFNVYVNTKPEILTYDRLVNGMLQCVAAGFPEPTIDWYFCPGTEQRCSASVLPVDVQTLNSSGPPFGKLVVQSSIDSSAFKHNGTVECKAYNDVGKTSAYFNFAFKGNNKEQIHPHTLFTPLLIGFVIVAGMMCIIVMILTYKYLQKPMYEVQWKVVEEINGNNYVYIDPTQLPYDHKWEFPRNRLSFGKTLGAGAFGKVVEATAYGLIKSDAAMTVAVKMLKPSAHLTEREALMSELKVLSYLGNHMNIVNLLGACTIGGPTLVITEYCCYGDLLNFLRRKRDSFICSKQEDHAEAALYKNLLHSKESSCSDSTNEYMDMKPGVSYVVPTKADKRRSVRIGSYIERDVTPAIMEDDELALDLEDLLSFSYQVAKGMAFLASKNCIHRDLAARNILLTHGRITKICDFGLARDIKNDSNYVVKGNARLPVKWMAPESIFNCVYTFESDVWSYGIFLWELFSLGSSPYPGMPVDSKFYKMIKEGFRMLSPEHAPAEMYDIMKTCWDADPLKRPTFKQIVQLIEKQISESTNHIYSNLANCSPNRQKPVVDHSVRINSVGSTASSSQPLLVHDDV

SMILES	IC50 [6] [nM]	IC50 [7] [nM]	IC50 [8] [nM]	IC50 [9] [nM]	IC50 [10] [nM]	Activity [11] [equiv]	Activity [12] [equiv]	Activity [13] [equiv]	Activity [14] [equiv]	IC50 (PBMC) [nM]	IC50 (CCRF-CEM [16]) [nM]	IC50 (ADR5000 cell line [17]) [nM]	IC50 (Jurkat [18]) [nM]	IC50 (A549 [19]) [nM]	IC50 (MIA PaCa-2 [20]) [nM]	selectivity ratio [21]	selectivity ratio [23]	selectivity ratio [24]	also measured
CNC(=O)c1ccccc1Sc1ccc2c(/C=C/c3ccccn3)n[nH]c2c1																			Activity (CCRF-CEM [1]): Active; Activity (ADR5000 cell line [2]): Active; Activity (Jurkat [3]): Active; Activity (A549 [4]): Active; Activity (MIA PaCa-2 [5]): Active
O=C(CCCC(=O)N1C[C@@H](CCl)c2c1cc(O)c1ccccc21)N1C[C@@H](CCl)c2c1cc(O)c1ccccc21	685	3000	1270	530	4200	457	233	283	230	2000	0.9	6.9	1.4	2.7	14.1	2220	1430	741	inhibition [6]: Dose-dependent effect; inhibition [7]: Dose-dependent effect; inhibition [8]: Dose-dependent effect; inhibition [9]: Dose-dependent effect; inhibition [10]: Dose-dependent effect; Activity [15]: 894 equiv; selectivity ratio [22]: 290; selectivity ratio [25]: 142; Activity (CCRF-CEM [26]): Dose-dependent effect; Activity (ADR5000 cell line [27]): Dose-dependent effect; Activity (Jurkat [28]): Dose-dependent effect; Activity (A549 [29]): Dose-dependent effect; Activity (MIA PaCa-2 [30]): Dose-dependent effect; Activity (MIA PaCa-2 [31]): Active
C[C@@H]1CN(C(=O)CCCC(=O)N2C[C@@H](C)c3c2cc(O)c2ccccc32)c2cc(O)c3ccccc3c21	540	8300	2100	330	> 10000	360	643	511	143	> 80000	182	> 10000	660	663	> 10000	> 439	> 121	> 120	viability at 24 h, 80 µM [32]: 80%; Activity (MIA PaCa-2 [33]): inactive
